Test results taken from PMC3279955 (ACS chemical neuroscience, 2012).

Key:
[1] = tested on: primary immature cortical neurons; test: Oxidative stress; assay type: cell-based
Method in brief: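 Primary cortical neurons were exposed to test compound (20 μM) with or without homocysteic acid (HCA, 5 mM), which depletes glutathione. Survival was read by MTT assay after 48 h and expressed as percent of the no-inhibitor control, mean ± SEM. Live/dead staining with calcein AM and ethidium homodimer was done in parallel.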

[2] = tested on: human SMA patient fibroblasts; conditions: commercially available GSK-3 inhibitors; cited from earlier work
[3] = target: PKCβ2 (Homo sapiens, UniProt P05771); test: Kinase inhibition assay; assay type: biochemical
[4] = tested on: GSK-3; test: GSK-3 inhibition in the presence of 10 µM ATP; assay type: biochemical; conditions: read-out: GSK-3 IC50; tested in the presence of 10 µM ATP
[5] = tested on: human SMA patient fibroblasts; test: SMN protein level in SMA patient fibroblasts by western blot; assay type: cell-based; conditions: 72 h
Method in brief: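 Fibroblasts from SMA patients were exposed to test compound (20, 25 or 30 μM) or DMSO vehicle for 72 h. SMN protein was assessed by Western blot and quantified from three separate experiments.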

[6] = tested on: Δ7 SMA KO mouse; test: Δ7 SMA KO neonatal mouse model: survival, body weight, tolerability; assay type: in vivo
[7] = tested on: Δ7 SMA KO mouse; test: Δ7 SMA KO mouse model: negative geotaxis test; assay type: in vivo; conditions: 75 mg/kg once a day
[8] = tested on: Δ7 SMA KO mouse; test: Δ7 SMA KO mouse model: tube test; assay type: in vivo; conditions: 75 mg/kg once a day; postnatal day 6, 8, 10 and 12

Chain of PKCβ2 (P05771 1-673 isoform P05771-2): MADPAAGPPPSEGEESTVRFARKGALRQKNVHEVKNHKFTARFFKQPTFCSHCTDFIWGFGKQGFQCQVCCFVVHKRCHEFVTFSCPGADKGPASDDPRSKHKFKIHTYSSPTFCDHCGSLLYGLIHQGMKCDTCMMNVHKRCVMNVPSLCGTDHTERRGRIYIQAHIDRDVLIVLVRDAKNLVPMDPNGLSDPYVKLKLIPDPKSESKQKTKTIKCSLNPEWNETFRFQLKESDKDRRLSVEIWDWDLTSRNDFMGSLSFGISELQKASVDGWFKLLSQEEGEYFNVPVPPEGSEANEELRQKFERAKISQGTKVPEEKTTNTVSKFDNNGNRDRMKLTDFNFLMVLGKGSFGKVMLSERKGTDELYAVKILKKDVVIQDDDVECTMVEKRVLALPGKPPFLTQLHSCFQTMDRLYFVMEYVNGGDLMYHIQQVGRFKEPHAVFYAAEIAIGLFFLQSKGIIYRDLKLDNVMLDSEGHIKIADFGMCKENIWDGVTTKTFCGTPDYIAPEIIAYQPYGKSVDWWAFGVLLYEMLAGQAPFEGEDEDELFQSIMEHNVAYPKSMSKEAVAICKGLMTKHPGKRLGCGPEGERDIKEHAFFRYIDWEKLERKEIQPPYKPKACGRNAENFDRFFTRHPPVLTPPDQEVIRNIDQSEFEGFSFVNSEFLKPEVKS

**Q.** With `COc1ccc(CNC(=O)Nc2ncc([N+](=O)[O-])s2)cc1` [AR-A014418, reference compound] as the molecule, how does the “protection in the HCA oxidative stress model” value ([1]; HCA 5 mM, MTT assay) read?
**A.** provided some protection

**Q.** What about the “elevation of SMN levels in vitro” value [2] of the same molecule?
**A.** shown to elevate SMN levels in vitro

**Q.** Which IC50 [3] does the source give for `Cn1cc(C2=C(c3coc4ccccc34)C(=O)NC2=O)c2cc(Br)ccc21` [BIP-135, 3-(5-bromo-1-methyl-1H-indol-3-yl)-4-(benzofuran-3-yl)pyrrole-2,5-dione] here?
**A.** 219 nM

**Q.** And the “increase in SMN levels compared to vehicle treated cells” value ([5]; 25 µM, western blot)?
**A.** 7 fold

**Q.** And the “toxicity in SMA patient fibroblasts (bell-shaped dose-response)” value ([5]; higher concentrations)?
**A.** some toxicity at higher concentrations

**Q.** What about the “protection of HCA-treated cortical neurons (survival)” value ([1]; 20 µM, HCA 5 mM, MTT assay, HCA alone approximately 25 percent survival) of the same molecule?
**A.** about 80%

**Q.** What about the “protection in the HCA oxidative stress model” value ([1]; HCA 5 mM, MTT assay) of the same molecule?
**A.** able to protect at a lower concentration

**Q.** What about the “toxicity to neurons exposed to compound alone” value ([1]; absence of HCA) of the same molecule?
**A.** No significant toxicity

**Q.** And the “tolerability / toxicity in SMA KO animals” value ([6]; 75 mg/kg IP, 100% DMSO as vehicle)?
**A.** did not appear to be toxic and was well-tolerated

**Q.** And the “effect on SMA KO body weight versus vehicle” value ([6]; 75 mg/kg once a day, p = 0.0435, after around P6)?
**A.** showed an improvement in body weight

**Q.** And the “overall motor function (geotaxis and tube test)” value [7]?
**A.** did not improve the overall motor function

**Q.** What about the “percent of KO mice that completed the geotaxis test” value ([7]; P12, p = 0.0315) of the same molecule?
**A.** more KO animals treated with BIP-135 completed the geotaxis test

**Q.** What about the “latency to complete the negative geotaxis test” value ([7]; p = 0.0683) of the same molecule?
**A.** no significant treatment effects

**Q.** What about the “tube test parameters (time hanging, number of pulls, hind-limb strength score, tube test score)” value [8] of the same molecule?
**A.** no significant treatment effect

**Q.** With `O=C1Cc2c([nH]c3ccc([N+](=O)[O-])cc23)-c2ccccc2N1` [alsterpaullone] as the molecule, how does the “elevation of SMN levels in vitro” value [2] read?
**A.** shown to elevate SMN levels in vitro

**Q.** Which “elevation of SMN levels in vitro” value [2] does the source give for CHIR98014 here?
**A.** shown to elevate SMN levels in vitro
